The source of these data is ChEMBL document CHEMBL3853311, “Deuterium-Labeled Precursor Feeding Reveals a New pABA-Containing Meroterpenoid from the Mango Pathogen Xanthomonas citri pv. mangiferaeindicae” (J Nat Prod, 2016).

Structures are written as SMILES. Active and inactive are the calls of the source. No cut-off for these calls is given here.

Data set [1] is described as follows: Cytotoxicity against human Caco2 cells assessed as decrease in cell viability after 48 hrs by MTT assay. Format: functional, cell-based. The conditions noted are these: Caco-2, 48 h. The procedure, abridged: (§1)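 Cells kept in DMEM/F12 with 10% FBS, 2 mM glutamine, penicillin/streptomycin at 37 °C, 5% CO2; exponential-phase cells seeded at 1 × 10^4/well for 24 h. Treated at 0.2, 2 and 20 μg/mL for 48 h at 37 °C; vehicle controls = 100% viability. Formazan dissolved in DMSO, read at 570 nm (620 nm reference). IC50 by four-parameter logistic fit, ≥3 independent measurements, ±95% CI.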
Background: Tetrazolium assays rely on reduction of a dye to a coloured formazan, in cell work by metabolically active cells.

The nature of data set [2]: Cytotoxicity against human MCF7 cells assessed as decrease in cell viability after 48 hrs by MTT assay. The conditions noted are these: MCF7, 48 h. It is filed as functional, cell-based. Put shortly: as §1
Data set [3] can be described thus: Cytotoxicity against HEK293 cells assessed as decrease in cell viability after 48 hrs by MTT assay. Format: toxicity, cell-based. The conditions noted are these: human. The procedure, abridged:
as §1

Data set [4] can be described thus: Cytotoxicity against human U87MG cells assessed as decrease in cell viability after 48 hrs by MTT assay. Format: functional, cell-based, U-87MG ATCC. The conditions noted are these: U-87 MG. The procedure, abridged: as §1
Data set [5] in a line: Cytotoxicity against human 253JBV cells assessed as decrease in cell viability after 48 hrs by MTT assay. It is filed as functional, cell-based. Put shortly: as §1
Data set [6] in a line: Cytotoxicity against human A549 cells assessed as decrease in cell viability after 48 hrs by MTT assay. Format: functional, cell-based. The conditions noted are these: A549, 48 h. Put shortly: as §1
Data set [7] is described as follows: Cytotoxicity against human MDA-MB-231 cells assessed as decrease in cell viability after 48 hrs by MTT assay. It is filed as functional, cell-based. The conditions noted are these: MDA-MB-231, 48 h. Put shortly:
as §1

Data set [8] in a line: Cytotoxicity against human HeLa cells assessed as decrease in cell viability after 48 hrs by MTT assay. It is filed as functional, cell-based. Put shortly: as §1
Data set [9] can be described thus: Cytotoxicity against human PC3 cells assessed as decrease in cell viability after 48 hrs by MTT assay. It is filed as functional, cell-based. The conditions noted are these: PC-3, 48 h. Put shortly: as §1
Data set [10] in a line: Cytotoxicity against human MPanc96 cells assessed as decrease in cell viability after 48 hrs by MTT assay. It is filed as functional, cell-based. The conditions noted are these: MPANC96, 48 h. Put shortly:
as §1

Data set [11] concerns MDA-MB-231. Kind of data set: Induction of autophagy in human MDA-MB-231 cells assessed as decrease in p62 levels at 2 times IC50 after 24 to 48 hrs by immunoblot analysis. It is filed as functional, cell-based. The procedure, abridged: (§2)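 Cells seeded at 2.5 × 10^5/well, treated 24 h later at 1/2 IC50, IC50 and 2× IC50 (legend says 24 h, methods 48 h). Controls: MG132 4.76 μg/mL, BafA1 0.1 μg/mL, DMSO. Lysed in RIPA with protease inhibitors, BCA protein assay, 30 μg on 15% Tris/glycine SDS-PAGE. Blotted for LC3-I/II, p62 and polyubiquitinated proteins with HRP secondary and ECL detection.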
On the technique in general: Immunoblotting shows a protein as a band on a membrane.

The species named for data set [12] is Homo sapiens. Briefly: Induction of autophagy in human 253JBV cells assessed as decrease in p62 levels at 2 times IC50 after 24 to 48 hrs by immunoblot analysis. It is filed as functional, cell-based. The procedure, abridged:
as §2

Data set [13] is filed under the species Homo sapiens. Briefly: Induction of autophagy in human 253JBV cells assessed as decrease in polyubiquitinated protein levels at IC50 after 24 to 48 hrs by immunoblot analysis. It is filed as functional, cell-based. The procedure, abridged: as §2
Data set [14] has as its system MDA-MB-231. Briefly: Induction of autophagy in human MDA-MB-231 cells assessed as conversion of LC3-1 to LC3-2 at IC50 to 2 times IC50 after 24 to 48 hrs by immunoblot analysis. Format: functional, cell-based. Put shortly: as §2
For data set [15], the species on record is Homo sapiens. Kind of data set: Induction of autophagy in human 253JBV cells assessed as vacuole formation at 20 ug/ml after 48 hrs by microscopy. Format: functional, cell-based. Put shortly:
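Bladder cells grown 48 h untreated or with 20 μg/mL test agent, then inspected for morphology and vacuoles by inverted light microscopy against the control group.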

Data set [16] deals with HeLa. Briefly: Induction of autophagy in human HeLa cells assessed as decrease in p62 levels at IC50 after 24 to 48 hrs by immunoblot analysis. It is filed as functional, cell-based. The procedure, abridged:
as §2

The test system of data set [17] is MDA-MB-231. Briefly: Induction of autophagy in human MDA-MB-231 cells assessed as decrease in polyubiquitinated protein levels at IC50 to 2 times IC50 after 24 to 48 hrs by immunoblot analysis. Format: functional, cell-based. Put shortly:
as §2

Data set [18] is filed under the species Homo sapiens. Briefly: Induction of autophagy in human 253JBV cells assessed as conversion of LC3-1 to LC3-2 at IC50 to 2 times IC50 after 24 to 48 hrs by immunoblot analysis. It is filed as functional, cell-based. Put shortly:
as §2

Data set [19] relates to HeLa. Kind of data set: Induction of autophagy in human HeLa cells assessed as decrease in p62 levels at IC50 after 24 to 48 hrs by immunoblot analysis.
The test system of data set [20] is HeLa. Briefly: Induction of autophagy in human HeLa cells assessed as conversion of LC3-1 to LC3-2 at IC50 to 2 times IC50 after 24 to 48 hrs by immunoblot analysis. It is filed as functional, cell-based. The procedure, abridged: as §2

In general, IC50 refers to the concentration that inhibits the measured activity by half. For the compound `C=C1C(=O)O[C@@H]2C3O[C@]3(C)CC/C=C(\C)CC[C@@H]12` (stereo not given in full), the IC50 in data set [1] turned out to be 23.4 µM; in data set [2], 27.7 µM; in data set [4] it was 4.86 µM; in [5], 25.3 µM; in [6], 22 µM; in [7], 4.36 µM. The IC50 in data set [8] came out at 23.1 µM; in [9], 13 µM; in [10], 20.3 µM. Also, the IC50 at 48 h in [3] was found to be 3.1 µM.

Consider `C/C(=C\CC/C(C)=C/Cc1cc(C(=O)O)ccc1N)CC/C=C(\C)CC/C=C(\C)CCC(=O)O`, for which the IC50 in [1] was 25.9 µM; in data set [2], over 42.8 µM; in [4], over 42.8 µM; in data set [5] it was 36.5 µM; in [6], 25.8 µM; in data set [7] it was 12.9 µM. Further, the figures for the IC50 in data set [8], in data set [9] and in data set [10] were 18.2 µM, 42.3 µM and 36.4 µM, respectively. In addition, the outcome in [11], in data set [12], in [13], in data set [14], in [15] and in [16] was Active. Besides, the outcome in data set [17], in [18], in data set [19] and in data set [20] was Active. Besides, the IC50 at 48 h in data set [3] turned out to be 6.45 µM.
